In PMC9476207 (ACS Omega, 2022):

Legend:
Experiment in all cases: NCI-60 single-dose antiproliferative screen
Assay type in all cases: cell-based
CCRF-CEM = conditions: Homo sapiens, 48 h, read-out: growth percent
Outline: (§1)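 NCI-60 protocol. Lines were grown in RPMI 1640 with 5% FBS and 2 mM L-glutamine, plated and incubated 24 h at 37 °C; time-zero plates were TCA-fixed. The test compound was dissolved in DMSO, diluted in medium with 50 μg/mL gentamicin and given once at a final 10^-5 M (DMSO control) for 48 h. Cells were fixed with cold TCA (1 h, 4 °C) and stained with 0.4% SRB in 1% acetic acid for 10 min. Dye was dissolved in 10 mM Trizma base and read at 515 nm. Growth percent was calculated from time-zero, test and control ODs.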

K-562 = conditions: Homo sapiens, K562, 48 h, read-out: growth percent
Outline: as §1

RPMI-8226 = conditions: Homo sapiens, RPMI-8226, 48 h, read-out: growth percent
Outline: as §1

SR = conditions: Homo sapiens, 48 h, read-out: growth percent
Outline: (§2)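 Cells grown in RPMI 1640 with 5% FBS and 2 mM L-glutamine, plated and held 24 h at 37 °C; time-zero plates TCA-fixed. DMSO stocks were diluted in gentamicin-containing medium to a final 10^-5 M, with a DMSO-only control. Exposure 48 h, 5% CO2. Adherent cells TCA-fixed 1 h at 4 °C, stained with 0.4% SRB, solubilised in 10 mM Trizma base, read at 515 nm. Growth percent derived from ODtzero, ODtest and ODctrl.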

HOP-92 = conditions: Homo sapiens, HOP-92, 48 h, read-out: growth percent
Outline: as §1

NCI-H23 = conditions: Homo sapiens, NCI-H23, 48 h, read-out: growth percent
Outline: as §1

NCI-H322M = conditions: Homo sapiens, 48 h, read-out: growth percent
Outline: as §1

NCI-H522 = conditions: Homo sapiens, NCI-H522, 48 h, read-out: growth percent
Outline: as §1

HT29 = conditions: Homo sapiens, HT-29, 48 h, read-out: growth percent
Outline: as §1

KM12 = conditions: Homo sapiens, KM12, 48 h, read-out: growth percent
Outline: as §1

SW-620 = conditions: Homo sapiens, SW-620, 48 h, read-out: growth percent
Outline: as §2

SF-268 = conditions: Homo sapiens, SF-268, 48 h, read-out: growth percent
Outline: as §1

SF-295 = conditions: Homo sapiens, SF-295, 48 h, read-out: growth percent
Outline: as §1

SF-539 = conditions: Homo sapiens, SF-539, 48 h, read-out: growth percent
Outline: as §2

SNB-75 = conditions: Homo sapiens, SNB-75, 48 h, read-out: growth percent
Outline: as §2

U251 = conditions: Homo sapiens, U-251, 48 h, read-out: growth percent
Outline: as §2

LOX IMVI = conditions: Homo sapiens, 48 h, read-out: growth percent
Outline: as §1

MALME-3M = conditions: Homo sapiens, 48 h, read-out: growth percent
Outline: as §1

MDA-MB-435 = conditions: Homo sapiens, MDA-MB-435, 48 h, read-out: growth percent
Outline: as §1

SK-MEL-2 = conditions: Homo sapiens, SK-MEL-2, 48 h, read-out: growth percent
Outline: as §2

SK-MEL-28 = conditions: Homo sapiens, SK-MEL-28, 48 h, read-out: growth percent
Outline: as §2

SK-MEL-5 = conditions: Homo sapiens, SK-MEL-5, 48 h, read-out: growth percent
Outline: as §2

UACC-257 = conditions: Homo sapiens, UACC-257, 48 h, read-out: growth percent
Outline: as §2

UACC-62 = conditions: Homo sapiens, UACC-62, 48 h, read-out: growth percent
Outline: as §2

OVCAR-5 = conditions: Homo sapiens, OVCAR-5, 48 h, read-out: growth percent
Outline: as §1

NCI/ADR-RES = conditions: Homo sapiens, 48 h, read-out: growth percent
Outline: as §1

SK-OV-3 = conditions: Homo sapiens, SK-OV-3, 48 h, read-out: growth percent
Outline: as §2

786-0 = conditions: Homo sapiens, 786-0, 48 h, read-out: growth percent
Outline: as §1

CAKI-1 = conditions: Homo sapiens, CAKI-1, 48 h, read-out: growth percent
Outline: as §1

RXF 393 = conditions: Homo sapiens, RXF 393, 48 h, read-out: growth percent
Outline: as §1

SN12C = conditions: Homo sapiens, 48 h, read-out: growth percent
Outline: as §2

DU-145 = conditions: Homo sapiens, DU-145, 48 h, read-out: growth percent
Outline: as §1

MCF-7 = conditions: Homo sapiens, MCF7, 48 h, read-out: growth percent
Outline: as §1

MDA-MB-231 ATCC = conditions: Homo sapiens, MDA-MB-231, 48 h, read-out: growth percent
Outline: as §1

HS 578T = conditions: Homo sapiens, 48 h, read-out: growth percent
Outline: as §1

BT-549 = conditions: Homo sapiens, BT-549, 48 h, read-out: growth percent
Outline: as §1

T-47D = conditions: Homo sapiens, T47D, 48 h, read-out: growth percent
Outline: as §2

Compound | activity at 10 µM (CCRF-CEM) | activity at 10 µM (K-562) | activity at 10 µM (RPMI-8226) | activity at 10 µM (SR) | activity at 10 µM (HOP-92) | activity at 10 µM (NCI-H23) | activity at 10 µM (NCI-H322M) | activity at 10 µM (NCI-H522) | activity at 10 µM (HT29) | activity at 10 µM (KM12) | activity at 10 µM (SW-620) | activity at 10 µM (SF-268) | activity at 10 µM (SF-295) | activity at 10 µM (SF-539) | activity at 10 µM (SNB-75) | activity at 10 µM (U251) | activity at 10 µM (LOX IMVI) | activity at 10 µM (MALME-3M) | activity at 10 µM (MDA-MB-435) | activity at 10 µM (SK-MEL-2) | also measured
COc1cc(CNC(=O)CCCC/C=C/C(C)C)ccc1OCc1cn(-c2ccccc2Cl)nn1 [14c, (E)-N-(4-((1-(2-Chlorophenyl)-1H-1,2,3-triazol-4-yl)methoxy)-3-methoxybenzyl)-8-methylnon-6-enamide] | 87.9% | 76.8% | 75.5% | 68.5% | 80.1% | 93.6% | 89.4% | 64.5% | 98.2% | 97.7% | 100% | 87.8% | 99.4% | 104% | 87.3% | 85.7% | 89.9% | 107% | 103% | 91% | activity at 10 µM (SK-MEL-28): 106%; activity at 10 µM (SK-MEL-5): 89.8%; activity at 10 µM (UACC-257): 87.9%; activity at 10 µM (UACC-62): 73.3%; activity at 10 µM (OVCAR-5): 104%; activity at 10 µM (NCI/ADR-RES): 92%; activity at 10 µM (SK-OV-3): 91.3%; activity at 10 µM (786-0): 93.8%; activity at 10 µM (CAKI-1): 93.4%; activity at 10 µM (RXF 393): 105%; activity at 10 µM (SN12C): 94.5%; activity at 10 µM (DU-145): 99.2%; activity at 10 µM (MCF-7): 97.2%; activity at 10 µM (MDA-MB-231 ATCC): 80.8%; activity at 10 µM (HS 578T): 97.2%; activity at 10 µM (BT-549): 90.8%; activity at 10 µM (T-47D): 74.3%
COc1cc(CNC(=O)CCCC/C=C/C(C)C)ccc1OCc1cn(-c2ccc([N+](=O)[O-])cc2)nn1 [14e, (E)-N-(3-Methoxy-4-((1-(4-nitrophenyl)-1H-1,2,3-triazol-4-yl)methoxy)benzyl)-8methylnon-6-enamide] | 84.9% | 74.5% | 61.8% | 62.2% | 90.3% | 83.2% | 97.9% | 78.2% | 98.1% | 90% | 99.8% | 86.1% | 89% | 104% | 83.9% | 86.4% | 89.5% | 98.4% | 99.7% | 92% | activity at 10 µM (SK-MEL-28): 102%; activity at 10 µM (SK-MEL-5): 76.1%; activity at 10 µM (UACC-257): 82.6%; activity at 10 µM (UACC-62): 69.3%; activity at 10 µM (OVCAR-5): 99.2%; activity at 10 µM (NCI/ADR-RES): 29%; activity at 10 µM (SK-OV-3): 76.7%; activity at 10 µM (786-0): 93.7%; activity at 10 µM (CAKI-1): 90.7%; activity at 10 µM (RXF 393): 99.7%; activity at 10 µM (SN12C): 91.7%; activity at 10 µM (DU-145): 105%; activity at 10 µM (MCF-7): 83.5%; activity at 10 µM (MDA-MB-231 ATCC): 75.3%; activity at 10 µM (HS 578T): 95.8%; activity at 10 µM (BT-549): 80.4%; activity at 10 µM (T-47D): 64%
COc1cc(CNC(=O)CCCC/C=C/C(C)C)ccc1OCc1cn(-c2cccc(Cl)c2)nn1 [14b, (E)-N-(4-((1-(3-Chlorophenyl)-1H-1,2,3-triazol-4-yl)methoxy)-3-methoxybenzyl)-8-methylnon-6-enamide] | 87.3% | 84.9% | 86.3% | 85.6% | 62.4% | 87.2% | 86.2% | 69.2% | 99.2% | 98.6% | 92.8% | 82.5% | 90.5% | 82% | 75.8% | 69.1% | 89.4% | 98.7% | 98.6% | 86.7% | activity at 10 µM (SK-MEL-28): 106%; activity at 10 µM (SK-MEL-5): 91.2%; activity at 10 µM (UACC-257): 90.1%; activity at 10 µM (UACC-62): 75%; activity at 10 µM (OVCAR-5): 99.8%; activity at 10 µM (NCI/ADR-RES): 76.6%; activity at 10 µM (SK-OV-3): 78.8%; activity at 10 µM (786-0): 76.8%; activity at 10 µM (CAKI-1): 79.6%; activity at 10 µM (RXF 393): 91%; activity at 10 µM (SN12C): 84.2%; activity at 10 µM (DU-145): 95.9%; activity at 10 µM (MCF-7): 86.9%; activity at 10 µM (MDA-MB-231 ATCC): 64.8%; activity at 10 µM (HS 578T): 74.8%; activity at 10 µM (BT-549): 99.3%; activity at 10 µM (T-47D): 81.1%
